Assay results from ChEMBL document CHEMBL1133040, “Activity-guided isolation of constituents of Cerbera manghas with antiproliferative and antiestrogenic activities” (Bioorg Med Chem Lett, 2000).
Converted amounts (≈) assume the structure as drawn.

Tests used:
Assay type in all cases: functional, cell-based
Col2 = assay: Inhibition of Col2 human colon cancer cell proliferation
Procedure, shortened: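 Col2 human colon cancer cells grown in MEME with 10% NAA, antibiotic-antimycotic and 10% FBS at 37 °C, 5% CO2. Exponentially growing cells seeded onto compounds dissolved in DMSO and grown 3 days at 37 °C. Cells TCA-fixed, stained with 0.4% sulforhodamine B in 1% acetic acid, dye solubilized in 0.1 M Tris, A515 read. % growth computed against day-0 and DMSO-control absorbances.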

Ishikawa [1] = assay: Antiestrogenic effects in Ishikawa cells; settings: Homo sapiens
Ishikawa [2] = assay: Inhibition of antiestrogenic response in Ishikawa cells
Ishikawa [3] = assay: Inhibition of Ishikawa cell proliferation
[4] = Homo sapiens, Ishikawa, read-out: IC50

SMILES | IC50 (Col2) | IC50 (Ishikawa [1]) | IC50 (Ishikawa [2]; ishikawa) | IC50 (Ishikawa [3]; ishikawa) | IC50 (Ishikawa [2]; [4]) | IC50 (Ishikawa [3]; [4])
COc1cc(C[C@H]2COC(c3ccc(O)c(OC)c3)[C@@]2(O)CO)ccc1O (stereo partly drawn) | > 10 µg/mL | > 10 µg/mL | – | – | – | –
CO[C@@H]1[C@@H](O)[C@H](C)O[C@@H](OC2CC[C@@]3(C)[C@H](CC[C@@H]4[C@@H]3C3OC3[C@]3(C)[C@H](C5=CC(=O)OC5)CC[C@]43O)C2)[C@@H]1O (stereo in doubt; 1) | – | – | 0.0042 µg/mL (≈ 0.00765 µM) | 0.015 µg/mL (≈ 0.0273 µM) | – | –
CO[C@@H]1[C@@H](O)[C@H](C)O[C@@H](OC2CC[C@@]3(C)[C@H](CC[C@@H]4[C@@H]3C3OC3[C@]3(C)[C@H](C5=CC(=O)OC5)CC[C@]43O)C2)[C@@H]1O (stereo in doubt; 2) | ≤ 5 µg/mL | ≤ 5 µg/mL | – | – | 0.008 µg/mL (≈ 0.0146 µM) | 0.02 µg/mL (≈ 0.0365 µM)
